HSV augment: HSV replication enhancement; HSV replication augmentation in cells, fold increase; maximum fold increase; actives 0.005% (n = 220,000); AID 1956; in the data active means maximum fold increase above about 1.5; inconclusive means no clear call, values can overlap the other calls; tested in PC3 cells
STAT3 act-1: STAT3 signaling activation; U3A cells, IL-6 STAT3-luciferase reporter, luminescence; 100% = signal with IL-6 EC80 alone; activation (% of control), % at 5.6 µM; actives 0.91% (n = 190,000); AID 871;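 active means activation above the screen-wide mean of compound activation plus 3 SD, cut at about 130% in these data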
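system = STAT3-luciferase reporter U3A cells | reagent = IL-6 stimulus at 33 ng/mL final | timing = 1 h compound pre-exposure, 6 h IL-6 stimulation, 37 °C | measured by = luminescence | evaluation = % activation versus median of IL-6-stimulated wells | control set = IL-6-only wells as 100% reference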
STAT3 blocker: STAT3 signaling inhibition; AID 862; U3A cells, IL-6 STAT3-luciferase reporter, luminescence; host cell line lacks STAT1; inhibition, % at 5.5 µM; actives 0.89% (n = 190,000);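 active means inhibition above the mean inhibition across all screened compounds plus 3 SD, cut at about 44% in these data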
STAT1 act-1: STAT1 signaling activation; NIH 3T3 STAT1-luciferase reporter, IFN-gamma, luminescence; 100% = IFN-gamma alone, no compound; activation (% of control), % at 5.5 µM; actives 2.6% (n = 200,000); AID 932;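 active means activation above the screen-wide mean activation plus 3 SD, cut at about 130% in these data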
STAT1 blocker: reduces IFN-gamma driven STAT1 reporter signal | inhibition, % at 5.5 µM | AID 920 | actives 0.35% (n = 200,000) | NIH 3T3 STAT1-luciferase reporter, luminescence;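 active means inhibition above a set limit, the mean inhibition across all tested compounds plus 3 SD, cut at about 34% in these data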
Cl transport mod: KCC2 (human) Cl- transport modulation; KCC2 cells, thallium flux FluoZin-2 fluorescence; B-score of Tl+ flux slope (higher = more flux/activation; lower = inhibition) at 10 µM; Q9H2X9; actives 2.2% (n = 190,000);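 active means thallium flux slope and its plate-corrected score both differing from the plate sample mean at a set confidence after two filtering rounds, in either direction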;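 further: slope of fluorescence scaled to starting intensity during 10 to 20 s after thallium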
STAT3 act-2: confirmation of STAT3 signaling activators | shares compounds with STAT3 act-1 | U3A STAT3-luciferase reporter, IL-6 potentiation, luminescence; U3A cells lack STAT1; 100 means same as IL-6 alone | potentiation (% of control), % at 5.7 µM | actives 64% (n = 1,200) | AID 1267;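 active means percent activation of the STAT3 luciferase reporter above a set limit taken from the earlier primary screen, cut at about 130% in these data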
NFkB act STAT3ct: NF-kappaB activation in STAT3 activator counter-screen; shares compounds with STAT3 act-1; human cells, NF-kappaB reporter activation; activation (% of control), % at 5.7 µM; actives 11% (n = 1,200); AID 1309; in the data active means activation above about 120%;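 further: reporter induced by TNF-alpha stimulation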
STAT1 act-2: counter-screen for STAT3 activators: STAT1 activation. shares compounds with STAT3 act-1. NIH 3T3 STAT1-luciferase reporter, IFN-gamma, luminescence. activation (% of control), % at 5.7 µM. actives 13% (n = 1,200). AID 1318;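 active means activation above the solvent-only control well mean plus 3 SD, set per screening run, cut at about 120% in these data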
KCC2 sec1: confirmation of human KCC2 transport modulators; shares compounds with Cl transport mod; HEK293-KCC2, thallium flux, FluoZin2 fluorescence; hits give high values; normalised thallium flux (F/F0 slope) at 10 µM; actives 15% (n = 3,700); AID 1713;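 active means thallium flux slope above the same plate's solvent-only control mean plus 3 SD; inconclusive means the two replicate wells disagree; inactive means no significant difference from solvent-only control wells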
KCC2 bumet counter: bumetanide-insensitive thallium flux in KCC2 cells with ouabain, counter-screen | shares compounds with Cl transport mod | HEK293-KCC2 + bumetanide/ouabain, thallium flux FluoZin2; hits give high values | normalized thallium flux at 10 µM | actives 49% (n = 3,700) | AID 1714;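 active means thallium entry rate above the same plate's blocked-transporter control wells by more than 3 SD; inconclusive means the two repeat wells disagree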;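 further: raw slope of fluorescence over initial fluorescence between 10 and 20 s after thallium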
KCC2 secondary2: KCC2 (human) modulation, second secondary assay; shares compounds with Cl transport mod; actives 23% (n = 3,700); AID 1715; HEK293-KCC2, thallium flux FluoZin2 fluorescence; actives lie on both sides; F/F0 rise rate, 10–20 s post-thallium; normalized thallium flux at 10 µM;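 active means thallium flux slope more than 3 SD above or below the plate's solvent-only control mean, mostly below; inconclusive means the two repeat wells disagreed; inactive means no significant shift from solvent-only controls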
HEK counter1: acts in parental HEK cells, KCC2 counter-screen. actives 46% (n = 3,700). shares compounds with Cl transport mod. thallium flux rate (normalised fluorescence) at 10 µM. HEK293 parental cells, thallium flux FluoZin2, ouabain; baseline-ratio fluorescence slope, 10–20 s after thallium;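 active means thallium flux rate significantly above the same plate's solvent-only control wells, beyond their mean plus 3 SD; inconclusive means the two replicate wells gave conflicting results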
KCC2 ouabain: KCC2 (human) modulation, ouabain retest; raw Tl+ flux slope (below DMSO = inhibition, above = activation) at 10 µM; HEK293-KCC2, thallium flux FluoZin2 fluorescence; bidirectional: low = inhibitor, high = activator; shares compounds with Cl transport mod; actives 48% (n = 3,700);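 active means thallium flux slope beyond 3 SD from same-plate DMSO control mean in most replicates, usually higher, sometimes lower; inconclusive means repeat tests gave conflicting results; inactive means no significant difference from controls in most replicates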;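 further: slope of initial-normalized fluorescence between seconds 10 and 20 after thallium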
HEK counter2: parental HEK flux effect, counter-screen 2; shares compounds with Cl transport mod; HEK293 parental, thallium flux FluoZin-2 fluorescence slope; thallium flux slope at 10 µM; actives 33% (n = 3,700);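 active means thallium flux slope above the same plate's solvent-control mean plus 3 SD in both duplicate wells; inconclusive means duplicate wells that disagreed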;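 further: run without ouabain in cells lacking the KCC2 cotransporter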
Large screens that a line does not name were inactive (follow-up assays come after a bar, where shown). Shown are actives, neighbours in structure and some others; about 5.5% of the full set was active somewhere.

Cc1ccc(Nc2nnc(SC/C(O)=C(\C#N)c3nc4ccccc4[nH]3)s2)c(C)c1	STAT3 act-1 145, Cl transport mod -4.2 | STAT3 act-2 151 | NFkB act STAT3ct inactive | STAT1 act-2 inactive | KCC2 sec1 inconclusive | KCC2 bumet counter inactive | KCC2 secondary2 inconclusive | HEK counter1 inconclusive | KCC2 ouabain 0.014 | HEK counter2 0.012
O=C(CN1CCN(Cc2ccccc2Cl)CC1)N/N=C/c1ccco1	none (no result: STAT3 act-1, STAT3 blocker, STAT1 act-1, STAT1 blocker)
Oc1c(N=NC(=S)Nc2ccccc2F)c2ccccc2n1Cc1cccc(Cl)c1	none
O=C(O)c1ccc(/C=N/n2cc(-c3ccccc3)[nH]c2=S)cc1	none (no result: STAT3 act-1, STAT3 blocker, STAT1 act-1, STAT1 blocker)
Cc1cc(NS(=O)(=O)c2ccc(NC(=O)c3oc4ccccc4c3C)cc2)no1	STAT3 act-1 145, Cl transport mod -2.9 | STAT3 act-2 inactive | NFkB act STAT3ct inactive | STAT1 act-2 inactive | KCC2 sec1 inactive | KCC2 bumet counter inactive | KCC2 secondary2 inactive | HEK counter1 inactive | KCC2 ouabain inconclusive | HEK counter2 inactive
Cc1ccc(S(=O)(=O)Oc2ccc(C3C4=C(CCCC4=O)N(CCC(=O)O)C4=C3C(=O)CCC4)cc2Cl)cc1	none
CCc1nc2sccc2c(=O)[nH]1	none
Cc1oc(-c2ccccc2)nc1C(=O)Nc1nccs1	STAT3 act-1 140, Cl transport mod 7.7 | STAT3 act-2 142 | NFkB act STAT3ct inactive | STAT1 act-2 inactive | KCC2 sec1 inactive | KCC2 bumet counter 0.016 | KCC2 secondary2 inactive | HEK counter1 0.0097 | KCC2 ouabain inactive | HEK counter2 0.012
Oc1cccc2ccc(/C=C/c3cccs3)nc12	STAT3 act-1 148, Cl transport mod 15 | STAT3 act-2 189 | NFkB act STAT3ct 121 | STAT1 act-2 inactive | KCC2 sec1 inactive | KCC2 bumet counter 0.019 | KCC2 secondary2 inactive | HEK counter1 0.013 | KCC2 ouabain inconclusive | HEK counter2 inactive
O=C(NCc1cccnc1)C(=O)NCC1CCCO1 (stereo unspecified)	none
O=C(Oc1ccccc1Cl)c1ccc(-n2cncn2)nc1	none
Cc1ccc2cccc(NC(=S)NC(=O)c3c(Br)cnn3C)c2n1	STAT3 act-1 139, Cl transport mod 5.7 | STAT3 act-2 inactive | NFkB act STAT3ct inactive | STAT1 act-2 inactive | KCC2 sec1 inactive | KCC2 bumet counter 0.015 | KCC2 secondary2 inactive | HEK counter1 0.014 | KCC2 ouabain 0.029 | HEK counter2 0.012
